The results in this text go back to ChEMBL document CHEMBL1154942, “Design, synthesis and evaluation of carbamate-modified (-)-N(1)-phenethylnorphysostigmine derivatives as selective butyrylcholinesterase inhibitors” (Bioorg Med Chem Lett, 2010).

Where only a bound is given, the exact number is not on record here.

By IC50 is commonly meant the concentration that inhibits the measured activity by half. The low end stands for higher potency, the high end for lower potency.

One assay addresses T1, Acetylcholinesterase (Mus musculus, UniProt P21836).
T1 sequence (P21836 whole entry): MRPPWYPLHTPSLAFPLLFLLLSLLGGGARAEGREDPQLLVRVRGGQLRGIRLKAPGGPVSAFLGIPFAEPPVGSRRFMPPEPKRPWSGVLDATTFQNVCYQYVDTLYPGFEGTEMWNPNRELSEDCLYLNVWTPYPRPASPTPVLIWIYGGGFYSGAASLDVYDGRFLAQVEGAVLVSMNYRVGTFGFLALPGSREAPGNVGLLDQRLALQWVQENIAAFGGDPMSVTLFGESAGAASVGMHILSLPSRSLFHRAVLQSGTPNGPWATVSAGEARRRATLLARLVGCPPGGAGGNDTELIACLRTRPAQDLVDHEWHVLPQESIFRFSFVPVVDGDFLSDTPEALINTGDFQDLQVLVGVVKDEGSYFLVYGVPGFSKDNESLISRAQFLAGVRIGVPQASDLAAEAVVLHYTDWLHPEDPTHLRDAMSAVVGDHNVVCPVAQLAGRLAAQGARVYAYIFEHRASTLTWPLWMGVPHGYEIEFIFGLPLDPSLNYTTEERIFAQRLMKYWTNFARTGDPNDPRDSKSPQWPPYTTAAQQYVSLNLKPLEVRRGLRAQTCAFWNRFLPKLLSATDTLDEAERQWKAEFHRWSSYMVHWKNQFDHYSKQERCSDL
Briefly: Inhibition of mouse brain AChE after 1 hr by modified Ellman's colorimetric method. The procedure, abridged: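 Enzyme from mouse brain extract. Compounds preincubated with enzyme 1 h at 37 °C, then acetylthiocholine plus DTNB added. Absorbance read at 415 nm at 2 min intervals. Activity expressed as percent of DMSO solvent control. Seven concentrations tested. IC50 from nonlinear regression of sigmoidal dose–response, accepted only if r² ≥ 0.95. Mean of at least four independent measurements.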

The next assay addresses Cholinesterase (Mus musculus, UniProt Q03311). Briefly: Inhibition of mouse serum BChE after 1 hr by modified Ellman's colorimetric method. An outline of the steps: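 Enzyme from mouse serum extract. Compounds preincubated with enzyme 1 h at 37 °C, then butyrylthiocholine plus DTNB added. Absorbance read at 415 nm at 2 min intervals. Activity expressed as percent of DMSO solvent control. Seven concentrations tested. IC50 from nonlinear regression of sigmoidal dose–response, accepted only if r² ≥ 0.95. Mean of at least four independent measurements.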
(In general: DTNB colorimetry detects thiols as they appear.)

Cholinesterase, sequence (Q03311 whole entry): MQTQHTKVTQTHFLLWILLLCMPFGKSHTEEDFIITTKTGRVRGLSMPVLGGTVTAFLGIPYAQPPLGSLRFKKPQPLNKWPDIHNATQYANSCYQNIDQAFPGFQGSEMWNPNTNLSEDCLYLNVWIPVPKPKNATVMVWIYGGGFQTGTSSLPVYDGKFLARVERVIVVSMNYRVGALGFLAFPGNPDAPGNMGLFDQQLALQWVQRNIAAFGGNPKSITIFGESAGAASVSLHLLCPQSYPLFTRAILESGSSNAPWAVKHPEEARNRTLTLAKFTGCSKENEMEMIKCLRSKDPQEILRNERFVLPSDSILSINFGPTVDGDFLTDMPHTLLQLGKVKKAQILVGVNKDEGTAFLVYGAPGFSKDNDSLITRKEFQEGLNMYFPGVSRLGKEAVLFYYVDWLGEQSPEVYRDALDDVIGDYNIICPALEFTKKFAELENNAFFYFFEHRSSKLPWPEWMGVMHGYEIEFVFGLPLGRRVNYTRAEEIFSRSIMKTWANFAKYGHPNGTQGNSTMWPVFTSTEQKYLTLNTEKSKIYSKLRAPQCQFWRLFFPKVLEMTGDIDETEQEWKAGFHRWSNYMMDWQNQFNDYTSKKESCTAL

With `CN1c2ccc(OC(=O)Nc3ccc(Cl)cc3)cc2[C@]2(C)CCN(CCc3ccccc3)[C@H]12`, the figures for the half-inhibitory concentration (IC50) on Acetylcholinesterase and at Cholinesterase were greater than 100000 nM and 370 nM, respectively.

In the case of `CN1c2ccc(OC(=O)Nc3ccc(C(C)(C)C)cc3)cc2[C@]2(C)CCN(CCc3ccccc3)[C@H]12`, the figures for the IC50 against Acetylcholinesterase and against Cholinesterase were 15000 nM and 430 nM, respectively.

`CCCCCCNC(=O)Oc1ccc2c(c1)[C@]1(C)CCN(CCc3ccccc3)[C@@H]1N2C`: the IC50 on Acetylcholinesterase is 970 nM; against Cholinesterase, 14 nM.

As to `CN1c2ccc(OC(=O)Nc3ccccc3)cc2[C@]2(C)CCN(CCc3ccccc3)[C@H]12`, the IC50 amounted to 1600 nM at Acetylcholinesterase and 340 nM against Cholinesterase.

As for `CN(C)c1ccc(NC(=O)Oc2ccc3c(c2)[C@]2(C)CCN(CCc4ccccc4)[C@@H]2N3C)cc1`, the results for the half-inhibitory concentration (IC50) on Acetylcholinesterase and against Cholinesterase were greater than 100000 nM and 79 nM, respectively.

For `CN1c2ccc(OC(=O)NC3CCCCC3)cc2[C@]2(C)CCN(CCc3ccccc3)[C@H]12`, the values for the IC50 on Acetylcholinesterase and on Cholinesterase were 5600 nM and 22 nM, respectively.

For `CN1c2ccc(OC(=O)NCC3CCCCC3)cc2[C@]2(C)CCN(CCc3ccccc3)[C@H]12`, the figures for the IC50 on Acetylcholinesterase and against Cholinesterase were 2500 nM and 1.8 nM, respectively.

As to `CCCCc1ccc(NC(=O)Oc2ccc3c(c2)[C@]2(C)CCN(CCc4ccccc4)[C@@H]2N3C)cc1`, the 50% inhibitory concentration (IC50) at Acetylcholinesterase was found to be 48000 nM; at Cholinesterase it was 980 nM.

For `CN1c2ccc(OC(=O)Nc3ccc(-c4ccccc4)cc3)cc2[C@]2(C)CCN(CCc3ccccc3)[C@H]12`, the 50% inhibitory concentration (IC50) against Acetylcholinesterase is greater than 100000 nM; against Cholinesterase, 1100 nM.

For `CN1c2ccc(OC(=O)Nc3ccc4ccccc4c3)cc2[C@]2(C)CCN(CCc3ccccc3)[C@H]12`, the results for the IC50 on Acetylcholinesterase and on Cholinesterase were 44000 nM and 580 nM, respectively.

`COc1ccc(NC(=O)Oc2ccc3c(c2)[C@]2(C)CCN(CCc4ccccc4)[C@@H]2N3C)cc1`: the IC50 worked out at 33000 nM at Acetylcholinesterase and 83 nM at Cholinesterase.

As for `CCCCCCOc1ccc(NC(=O)Oc2ccc3c(c2)[C@]2(C)CCN(CCc4ccccc4)[C@@H]2N3C)cc1`, the IC50 against Acetylcholinesterase was greater than 100000 nM; against Cholinesterase, 1400 nM.

For the compound `CC(=O)c1ccc(NC(=O)Oc2ccc3c(c2)[C@]2(C)CCN(CCc4ccccc4)[C@@H]2N3C)cc1`, the IC50 on Acetylcholinesterase is greater than 100000 nM; against Cholinesterase, 5900 nM.

`CN1c2ccc(OC(=O)Nc3ccc([N+](=O)[O-])cc3)cc2[C@]2(C)CCN(CCc3ccccc3)[C@H]12`: the half-inhibitory concentration (IC50) is greater than 100000 nM on Acetylcholinesterase and 6700 nM against Cholinesterase.

For `CN1c2ccc(OC(=O)NCc3ccccc3)cc2[C@]2(C)CCN(CCc3ccccc3)[C@H]12`, the IC50 against Acetylcholinesterase was determined as 180 nM; at Cholinesterase, 6.6 nM.

Regarding `CN1c2ccc(OC(=O)NCCc3ccccc3)cc2[C@]2(C)CCN(CCc3ccccc3)[C@H]12`, the half-maximal inhibitory concentration (IC50) at Acetylcholinesterase was determined as 450 nM; at Cholinesterase it was 16 nM.

Turning to `CN1c2ccc(OC(=O)Nc3ccc(Oc4ccccc4)cc3)cc2[C@]2(C)CCN(CCc3ccccc3)[C@H]12`, the IC50 is greater than 100000 nM against Acetylcholinesterase and 2000 nM against Cholinesterase.

Consider `COc1ccc(NC(=O)Oc2ccc3c(c2)[C@]2(C)CCN(CCc4ccccc4)[C@@H]2N3C)cc1OC`, for which the values for the half-maximal inhibitory concentration (IC50) against Acetylcholinesterase and against Cholinesterase were 11000 nM and 97 nM, respectively.

As for `CN1c2ccc(OC(=O)Nc3ccc4c(c3)OCO4)cc2[C@]2(C)CCN(CCc3ccccc3)[C@H]12`, the 50% inhibitory concentration (IC50) against Acetylcholinesterase is 1900 nM; against Cholinesterase, 100 nM.

`CNC(=O)Oc1ccc2c(c1)[C@]1(C)CCN(CCc3ccccc3)[C@@H]1N2C`: the results for the 50% inhibitory concentration (IC50) on Acetylcholinesterase and on Cholinesterase were 170 nM and 10 nM, respectively.

Consider `CC(C)c1ccc(NC(=O)Oc2ccc3c(c2)[C@]2(C)CCN(CCc4ccccc4)[C@@H]2N3C)cc1` [PHENETHYLCYMSERINE], for which the figures for the IC50 against Acetylcholinesterase and at Cholinesterase were greater than 100000 nM and 540 nM, respectively.

Take `CNC(=O)Oc1ccc2c(c1)[C@]1(C)CCN(C)[C@@H]1N2C` [PHYSOSTIGMINE]: the values for the IC50 against Acetylcholinesterase and against Cholinesterase were 40 nM and 280 nM, respectively.
